# ARFGAP1 inh = inhibits rat ARF GTPase activating protein 1. Q62848. Arfgap1-stimulated ARF1 GTP hydrolysis, GDP FP detection. inhibition, % at 16.5 µM. 0.26% of 360,000 active. AID 651572;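 active = inhibition above a per-plate limit, mean inhibition of low control wells plus 3 SD, cut at about 25% in these data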
# Target sequence (Q62848 1-136 limits assumed): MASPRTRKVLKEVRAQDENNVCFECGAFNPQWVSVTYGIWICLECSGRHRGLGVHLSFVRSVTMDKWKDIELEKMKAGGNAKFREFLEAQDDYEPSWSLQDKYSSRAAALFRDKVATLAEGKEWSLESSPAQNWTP
#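 Assay system: purified rat His6-Arfgap1 residues 1-136 (GAP domain); Reagent: human Δ17 ARF1 bound to GTP; Dosing: 16.5 µM single point, 1.26% DMSO; Times: GTP hydrolysis reaction 2 h at 25 °C; Signal: FP, GDP Alexa 633 tracer displaced from anti-GDP antibody, 620/688 nm; Measure: % inhibition from polarization.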
# PAFAH2 FP inh = PAFAH2 (human) inhibition | Q99487 | recombinant PAFAH2, FP-rhodamine activity probe, fluorescence polarization | inhibition, % at 3.39 µM | 0.99% of 340,000 active | AID 492956;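 active = inhibition above the mean over all tested compounds plus 3 SD, cut at about 30% in these data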;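 also: inhibitors block probe labeling of enzyme so polarization drops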
# PAFAH1B3 FP inh = PAFAH1B3 (human) inhibition; Q15102; recombinant PAFAH1B3, FP-rhodamine probe, fluorescence polarization; inhibition, % at 3.39 µM; 0.28% of 340,000 active; AID 492972;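 active = inhibition above the screen-wide average of all tested compounds plus 3 SD, cut at about 25% in these data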
# Target sequence (Q15102 whole entry, looked up): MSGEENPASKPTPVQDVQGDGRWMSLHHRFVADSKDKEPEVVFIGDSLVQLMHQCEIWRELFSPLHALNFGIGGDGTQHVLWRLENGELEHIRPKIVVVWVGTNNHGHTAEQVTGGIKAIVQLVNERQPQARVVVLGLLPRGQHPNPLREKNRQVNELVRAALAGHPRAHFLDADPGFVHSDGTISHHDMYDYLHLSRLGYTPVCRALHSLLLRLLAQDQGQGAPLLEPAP
# ASAP1 inh = ASAP1 ArfGAP inhibition. ASAP1-stimulated ARF1 GTP hydrolysis, GDP FP detection. inhibition, % at 16.5 µM. 0.19% of 360,000 active. AID 624377; in the data active = inhibition above about 25%
# PAFAH1B2 FP inh = inhibitors of human PAFAH1B2; P68402; recombinant PAFAH1B2, FP-rhodamine activity probe, fluorescence polarization; inhibition, % at 3.39 µM; 1.2% of 340,000 active; AID 492953;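 active = inhibition above the mean of all tested compounds plus 3 SD, cut at about 24% in these data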
# Target sequence (P68402 whole entry, looked up): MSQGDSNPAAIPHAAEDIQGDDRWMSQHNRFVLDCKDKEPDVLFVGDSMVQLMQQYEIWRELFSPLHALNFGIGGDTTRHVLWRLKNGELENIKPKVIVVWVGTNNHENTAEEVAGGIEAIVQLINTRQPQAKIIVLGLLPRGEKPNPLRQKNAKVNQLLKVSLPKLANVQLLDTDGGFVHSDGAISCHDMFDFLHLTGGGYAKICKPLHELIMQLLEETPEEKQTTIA
# pPAFAH FP inh = inhibitors of human plasma PAF acetylhydrolase (pPAFAH); 1.5% of 330,000 active; Q13093; recombinant pPAFAH, FP-rhodamine probe fluorescence polarization; inhibition, % at 3.39 µM;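 active = inhibition above the mean inhibition across the screen plus 3 SD, cut at about 25% in these data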;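 also: inhibitors block binding of the rhodamine activity-based probe so polarization drops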
# Numbers stand for hits; n = inactive; x = not tested or not shown. Sampled rows, rich in hits. Any-hit rate of the full collection: about 2.7%.
SMILES,ARFGAP1 inh,PAFAH2 FP inh,PAFAH1B3 FP inh,ASAP1 inh,PAFAH1B2 FP inh,pPAFAH FP inh
Cc1nn(-c2cc(C(F)(F)F)ccc2Cl)c2nc(C(Cl)(Cl)Cl)[nH]c(=O)c12,n,n,n,n,n,n
O=C(c1ccc(NC2=NC3CS(=O)(=O)CC3S2)cc1)N1CCN(c2ccc([N+](=O)[O-])cc2)CC1 (stereo not given),n,n,n,n,n,n
CCCCC[C@@H]1C=C(C(=O)O)[C@H](c2ccc(Cl)c(Cl)c2)N1S(=O)(=O)c1ccc(C)cc1,n,n,n,n,28.6,n
O=C1CCC/C=C\C[C@@H](CC(=O)N(CCO)Cc2ccccc2)C(=O)N[C@H](Cc2c[nH]c3ccccc23)CO1,n,n,n,n,n,n
O=C(O)c1ccn2c(C(=O)c3ccc(Cl)cc3)c(-c3ccccc3)cc2c1,n,n,n,n,59,n
C=CCC(CC=C)(NC(=O)c1ccccc1C)c1ccccc1,n,n,n,n,25,n
COc1ccc2oc(=O)c(C(=O)NCC3CCCO3)cc2c1 (stereo not given),n,n,n,n,n,n
O=C1C=CC(=O)c2c(O)c(N3CCN(CCOCCO)CC3)c(Br)c(O)c21,n,59,62,n,44,x
CCN(CC)C(=O)/C(=C\c1ccc(Br)cc1)NC(=O)c1ccccc1OC,n,n,n,n,n,n
O=C(COC(=O)c1sc2ccccc2c1Cl)NCC1CCCCC1,n,n,n,n,n,27
N#CC(=C1C=CC(=NO)C(Cl)=C1)c1ccc(Cl)cc1,n,n,n,n,37.6,x
COc1cccc(N=c2oc3cc(O)ccc3cc2C(=O)NCC2CCCO2)c1 (stereo not given),n,n,n,n,n,25
S=C1Cc2ccccc2N1,n,41,29,n,n,x
Nc1ncnc2c1ncn2[C@@H]1O[C@H](C(=O)N[C@@H](CCc2ccccc2)C(=O)N2CCN(C(=O)N3CCOCC3)CC2)[C@@H](O)[C@H]1O,n,x,x,n,x,x
COC(=O)c1ccc(CC(=O)c2c(C)cc(O)cc2O)o1,n,n,n,n,n,34
N#Cc1c(NC(=O)CCC(=O)O)sc2c1CCCCC2,n,n,n,n,n,n
Cc1ccc(CN2CCSCC2)c(C)c1,n,n,n,n,n,n
CC1(C(=O)NS(=O)(=O)C2CC2)CCCN(C(=O)c2cccnc2Oc2ccccc2)C1 (stereo not given),n,x,x,n,x,x
c1ccc2c(c1)CCN(c1nc(CN3CCOCC3)nc3sc4c(c13)CCCC4)C2,n,n,n,n,n,32
COc1cccc(/C=C/C(=O)OCC(=O)NC2CCCCCC2)c1,n,x,x,n,x,x
O=C(CCc1ccccc1)NNC(=S)NCc1ccc(Cl)cc1,n,n,n,n,25,28
CC(C)=NOC(=O)c1ccc(-c2ccccc2)cc1,n,n,n,n,n,30
NC(=O)c1ccsc1NC(=O)c1ccc([N+](=O)[O-])o1,n,35.7,n,n,n,35.7
CCOc1cc(/C=N/N=C2/NC(=O)C(CC(=O)O)S2)ccc1OCc1ccc(Cl)cc1 (stereo not given),n,n,n,n,n,25
O=C(COC(=O)COc1ccc(Br)cc1)NCCC1=CCCCC1,n,n,n,n,30,n
SMILES,ARFGAP1 inh,PAFAH2 FP inh,PAFAH1B3 FP inh,ASAP1 inh,PAFAH1B2 FP inh,pPAFAH FP inh
O=C(CSc1nc2ccccc2n1CCc1ccccc1)c1ccc(O)c(O)c1,n,55,n,n,28,x
CC1CCc2c(sc(NC(=O)c3ccccc3C(=O)O)c2C#N)C1 (stereo not given),n,n,n,n,n,n
CCCCCCC(=O)NC1CCCCN(C)C1=O (stereo not given),n,x,x,n,x,x
CCc1ccc(OCC(=O)N(Cc2cccs2)C2CCS(=O)(=O)C2)cc1 (stereo not given),n,n,n,n,n,n
CCOc1ccc(NC(=O)C23CC4CC(C2)CC(c2ccccc2)(C4)C3)cc1,n,n,n,n,27,n
CC(OC(=O)C1=Cc2ccccc2OC1)C(=O)NCC1CCCO1 (stereo not given),n,n,n,n,n,x
CCCCC(=O)OCC(=O)Nc1ccc(OC(F)F)cc1,n,n,n,n,n,n
O=C1C=CC(=O)c2c(O)c(N3CCN(CCO)CC3)c(Cl)c(O)c21,n,41,50,n,28,x
NS(=O)(=O)c1ccc(CCNC(=O)c2ccc3nccnc3c2)cc1,n,n,n,n,n,30
O=C(CSc1nc2ccccc2c(=O)[nH]1)c1ccc(O)c(O)c1,n,49,n,n,n,33
CC(C)c1ccc(/C=N/n2c(-c3ccccc3)n[nH]c2=S)cc1,n,n,n,n,n,25
CCN(Cc1ccccc1)c1ccc(/C=N/N=C(N)N)cc1,n,n,n,n,25,n
COc1ccc(C2=Nn3c(nnc3-c3ccco3)SC2)cc1,n,n,n,n,n,n
COc1ccccc1N1CCN(Cc2cc(Br)c(O)c3ncccc23)CC1,n,n,n,n,n,30
COC(=O)[C@]12CCCCC=C1N(CCc1ccc(OC)c(OC)c1)C(=O)[C@H](CC(=O)N1CCN(C(=O)C3CC3)CC1)C2,n,x,x,n,x,x
CCOC(=O)c1cc(C#N)c(SCC(=O)O)[nH]c1=O,n,n,31,n,n,32
COC(=O)C1=C(C)N(CC(C)C)C(=S)NC1c1ccc(Cl)cc1 (stereo not given),n,x,x,n,x,x
Cc1ccc(-c2nn(-c3ccccc3)cc2C2CC(c3cccs3)=NN2C(=O)CCC(=O)O)cc1 (stereo not given),n,n,n,n,n,n
Cc1nc(NC(=O)c2ccccc2)sc1-c1csc(Nc2ccc(C(=O)O)cc2)n1,n,32,29,n,n,x
O=C(NNC(=O)C12CC3CC(CC(C3)C1)C2)c1cnccn1,n,n,n,n,n,n
NC(=S)Cc1nc(-c2ccc(Cl)cc2)cs1,n,n,n,n,n,25
Cc1ccccc1OCCC(=O)OCC(=O)NNC(=O)c1cccs1,n,n,n,n,n,25
COC(=O)CCCN1C(=O)NC(c2ccc(-c3ccccc3)cc2)C(C(=O)OCc2ccccc2)=C1C (stereo not given),n,n,n,n,n,27
CCc1noc(C)c1C(=O)OCC(=O)NCc1ccccc1,n,n,n,n,n,n
O=C(Nc1nc2c(Br)cc(Br)cc2c(=O)s1)C1CCC1,n,n,n,n,n,n
O=C(O)CC1c2ccccc2CCN1S(=O)(=O)c1ccc(F)cc1 (stereo not given),n,n,n,n,31,n

# Screening results deposited in PubChem BioAssay by The Scripps Research Institute Molecular Screening Center.
